Compound activity: PubChem BioAssay, Sanford-Burnham Center for Chemical Genomics
FLuc act counter – affects firefly luciferase, flagging false hits in luciferase stimulation screens; P08659; activation factor at 10 µM; ATPlite luciferase biochemical, luminescence, 10 min; 0 = ATP-free wells, 1 = DMSO control; 200,000 tested, under 10 active;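 active means luciferase activation factor, scaled between plate controls, of at least 2 with compound at 10 µM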
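System: Luciferase/luciferin detection reagent, cell-free biochemical luciferase assay | Medium: PBS buffer for ATP | Dosing: Test compounds dosed from 2 mM stocks in 100% DMSO | Timing: 10 min at ambient temperature | Signal: Luminescence measurement of luciferase light output | Evaluation: Luciferase activation, seen as luminescence increase over controls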
PPC-1+TRAIL kill – compounds killing PPC-1 cancer cells with TRAIL present (potentiator screen, no TRAIL-free arm) | PPC-1 cells + TRAIL, ATPLite viability luminescence | cell killing (% activity), % at 4 µM or 5 µM | 220,000 compounds, 0.41% hits | AID 1443;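 active means cell killing above 50% in the first pass at 4 µM, then a duplicate retest at 5 µM averaging 50% or more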;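 further: plate controls were cells with TRAIL plus DMSO for no effect and medium-only wells lacking cells for full effect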
C8 TRAIL sens – sensitizes caspase-8 expressing cells to TRAIL; NB7+C8 cells + TRAIL, ATPlite viability luminescence; inhibition (viability loss, TRAIL sensitization), % at 10 µM; 360,000 compounds, 1% hits; AID 624354;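 active means compounds causing at least 50% loss of cell viability in the single-dose screen, relative to plate controls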
FLuc inh counter – Photinus pyralis luciferase inhibition counter-screen; AID 1006; P08659; 200,000 compounds, 1.5% hits; inhibition, % at 10 µM; ATPLite firefly luciferase biochemical luminescence, 10 min;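 active means inhibition above about 50% when tested at 10 µM, limit read from the data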
Starred values were filed as active, the others as inactive; / = no result shown. Shown are actives, neighbours in structure and some others; about 1.5% of the full set was active somewhere.

SMILES | FLuc act counter | PPC-1+TRAIL kill | C8 TRAIL sens | FLuc inh counter
O=C(COc1ccccc1)Nc1ccc(Cl)cn1 | 0.9 | -6 | 1 | 12
Cc1[nH]n(-c2ccccc2)c(=O)c1N=Nc1c(O)cc(S(=O)(=O)N(C)C)c2ccccc12 | / | / | 58* | /
Fc1cccc(CSc2ccc(-c3ccc4c(c3)OCO4)nn2)c1 | 1 | 12 | 8 | 4
Cc1cc(C)n2nc(SCC(=O)Nc3ccccc3C)nc2n1 | / | / | -2 | /
N/C(=N\OC(=O)c1ccccc1Cl)c1cccnc1 | 0.2 | 29 | 69* | 83*
c1csc(-c2cn3ccc4ccccc4c3n2)c1 | 0.5 | 17 | 34 | 53*
Cc1ccc(SCc2nc3ccccc3[nH]2)cc1 | 0.5 | 41 | 32 | 54*
O=C(/C=C/c1nc2ccccc2s1)N1CCCCCC1 | 0.4 | 7 | 25 | 62*
Cc1ccc(/C=N/Nc2nc3ccccc3[nH]2)s1 | 0.3 | 1 | 13 | 72*
COc1cc(/C=C2/C(=O)c3cccc([N+](=O)[O-])c3C2=O)c(Br)cc1O | 0.4 | 10 | 19 | 64*
O=C(N/N=C/c1ccc2c(c1)OCO2)c1cccs1 | 0.2 | 29 | 41 | 75*
Cc1noc(C)c1S(=O)(=O)N(C)C[C@@H]1OCc2cnnn2CCCC(=O)N([C@@H](C)CO)C[C@H]1C | / | / | 13 | /
COC(=O)C1CCN(S(=O)(=O)CCNC(=O)c2ccccc2)CC1 | / | / | 0 | /
O=C(/C=C/Nc1ccc(F)c(F)c1)c1cccs1 | 0.2 | 22 | 38 | 80*
CC(=O)c1ccc(S(=O)(=O)N2CCN(CC(=O)Nc3ccnn3C3CCCC3)CC2)cc1 | / | / | -9 | /
CC[C@H](C)[C@H]1CNC(=S)N1CC1CCN(CCC23CC4CC(CC(C4)C2)C3)CC1 | / | / | 12 | /
Cc1ccccc1/C=N/Nc1nc2ccccc2[nH]1 | 0.8 | -5 | 1 | 15
COc1ccc(C(=O)Nc2ccccc2C(=O)Nc2cc(C)ccn2)cc1 | / | / | 68* | /
O=C(NO)c1cc(OCC(F)(F)F)ccc1OCC(F)(F)F | 1 | -4 | 51* | 0
Cc1ccnc(NC(=O)Nc2ccc(F)cc2)c1 | 0.6 | 33 | 14 | 45
O=c1oc2ccccc2cc1-c1nc(-c2ccccc2)no1 | 0.3 | 24 | 8 | 75*
CC(=O)c1ccccc1NC(=O)COC(=O)CN1C(=O)C2CCCCC2C1=O (stereo unspecified) | / | / | 8 | /
COC(=O)Cc1c(C)nc2nc(-c3ccc(C)cc3)[nH]n2c1=O | 0.5 | 5 | 27 | 50*
CCn1cnc2cc(NCc3cccs3)ccc21 | 1 | 6 | 4 | 3
N/C(=N\OC(=O)c1cccc(Cl)c1)c1cccnc1 | 0.3 | 21 | 64* | 68*
SMILES | FLuc act counter | PPC-1+TRAIL kill | C8 TRAIL sens | FLuc inh counter
O=C(N/N=C1\C/C(=N\NC(=O)c2ccncc2)c2ccccc21)c1ccncc1 | 0.3 | -12 | 48 | 69*
Clc1nnc(N/N=C/c2ccccc2)c2ccccc12 | 0.3 | 41 | 43 | 69*
CCCCOc1cccc(-c2cc(C(=O)NNC(=S)NCC)c3ccccc3n2)c1 | 0.7 | 29 | 23 | 33
Cc1ccccc1C(=O)N/N=C/c1ccncc1 | 0.9 | -9 | -6 | 6
Fc1ccc(-c2nc(-c3cnccn3)no2)c(Cl)c1 | / | 49 | 60* | /
N/C(=N\OC(=O)c1ccc(Cl)c(Cl)c1)c1cccnc1 | 0.5 | 15 | 83* | 46
CCOC(=O)c1sc(NC(=O)c2sccc2C)cc1C | 0.5 | 35 | 34 | 46
CC(=O)c1sc(N/N=C\c2ccccc2O)nc1C | 0.3 | / | 35 | 68*
C[C@@H]1CN([C@@H](C)CO)C(=O)c2cc(Br)cnc2O[C@H]1CN(C)C(=O)c1ccccc1F | / | / | -2 | /
O=C(NCc1ccccn1)C1CCCN(S(=O)(=O)c2cc(Cl)ccc2Cl)C1 (stereo unspecified) | / | / | 56* | /
COc1ccc(-c2nnc(SCC(=O)c3[nH]c(C)c(C(C)=O)c3C)o2)cc1 | 1 | 10 | 48* | -4
COc1ccc(OC)c(CC(=O)N2CCc3cc(OC)c(OC)cc3C2)c1 | / | / | -17 | /
